ChEMBL document CHEMBL5247577, “Improved Selective Class I HDAC and Novel Selective HDAC3 Inhibitors: Beyond Hydroxamic Acids and Benzamides” (ACS Med Chem Lett, 2019)
Calls of active or inactive are those of the source. The calls are words filed in the database; no cut-off is given here.

Experiments:
[1] = target: T1, Voltage-gated inwardly rectifying potassium channel KCNH2 (Homo sapiens, UniProt Q12809); assay: Inhibition of hERG by patch clamp assay; format: toxicity
[2] = Half life in Gottigen pig plasma by LC/MS/MS analysis; format: ADME, Sus scrofa
In short: (§1)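 Compound dosed as the tartrate salt. Oral doses were 20 mg/kg in mouse, 10 mg/kg in rat and 5 mg/kg in minipig.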

Histone deacetylase 2 = Histone deacetylase 2 (Homo sapiens, UniProt Q92769); assay: Inhibition of human HDAC2
Chain of Histone deacetylase 2 (Q92769 whole entry): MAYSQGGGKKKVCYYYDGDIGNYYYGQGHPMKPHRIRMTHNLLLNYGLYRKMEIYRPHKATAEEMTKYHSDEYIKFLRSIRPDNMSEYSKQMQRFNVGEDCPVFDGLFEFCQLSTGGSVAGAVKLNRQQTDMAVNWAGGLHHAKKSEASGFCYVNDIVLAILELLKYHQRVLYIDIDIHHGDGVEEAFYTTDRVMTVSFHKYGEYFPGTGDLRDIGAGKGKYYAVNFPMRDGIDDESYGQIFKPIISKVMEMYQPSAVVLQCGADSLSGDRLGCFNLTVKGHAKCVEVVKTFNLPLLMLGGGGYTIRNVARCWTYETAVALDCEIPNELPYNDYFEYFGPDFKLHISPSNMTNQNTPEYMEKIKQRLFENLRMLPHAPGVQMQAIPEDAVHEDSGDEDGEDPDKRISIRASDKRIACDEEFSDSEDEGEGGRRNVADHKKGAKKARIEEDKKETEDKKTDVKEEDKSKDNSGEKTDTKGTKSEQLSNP

[3] = AUC in NMRI mouse plasma at 5 to 20 mg/kg, po by LC/MS/MS analysis; format: ADME, organism-based; design: route po; details: in vivo, dose 5-20 mg/kg
In short: (§2)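 Compound given orally as its tartrate salt at 20 mg/kg in mouse, 10 mg/kg in rat and 5 mg/kg in minipig.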

[4] = Volume of distribution at steady state in NMRI mouse at 20 mg/kg, po or 2 mg/kg, iv by LC/MS/MS analysis; format: ADME, organism-based; details: in vivo; in short: as §1
Cytochrome P450 1A2 = target: T2, Cytochrome P450 1A2 (Homo sapiens, UniProt P05177); assay: Inhibition of CYP1A2 (unknown origin); format: ADME
T2 sequence (P05177 whole entry): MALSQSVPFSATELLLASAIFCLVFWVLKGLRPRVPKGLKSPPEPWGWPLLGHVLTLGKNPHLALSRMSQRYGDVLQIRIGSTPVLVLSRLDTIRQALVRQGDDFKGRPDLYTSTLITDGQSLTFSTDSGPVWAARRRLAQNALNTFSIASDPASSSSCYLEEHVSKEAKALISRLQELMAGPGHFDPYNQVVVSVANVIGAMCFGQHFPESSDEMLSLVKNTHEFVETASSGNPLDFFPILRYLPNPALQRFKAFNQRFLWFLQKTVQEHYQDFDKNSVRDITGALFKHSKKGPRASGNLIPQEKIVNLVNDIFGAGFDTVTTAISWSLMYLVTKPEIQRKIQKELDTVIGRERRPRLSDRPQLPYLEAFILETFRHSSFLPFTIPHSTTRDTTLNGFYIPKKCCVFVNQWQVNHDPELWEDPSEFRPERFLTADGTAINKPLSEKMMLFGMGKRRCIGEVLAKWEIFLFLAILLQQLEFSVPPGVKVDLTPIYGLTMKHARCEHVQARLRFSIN

Histone deacetylase 1 = Histone deacetylase 1 (Homo sapiens, UniProt Q13547); assay: Inhibition of human recombinant his tagged HDAC1 expressed in baculovirus expression system using FLUOR DE LYS-SIRT1 as fluorogenic substrate preincubated for 10 mins followed by substrate addition and measured after 1 hr by spectrophotometer based analysis
Chain of Histone deacetylase 1 (Q13547 whole entry): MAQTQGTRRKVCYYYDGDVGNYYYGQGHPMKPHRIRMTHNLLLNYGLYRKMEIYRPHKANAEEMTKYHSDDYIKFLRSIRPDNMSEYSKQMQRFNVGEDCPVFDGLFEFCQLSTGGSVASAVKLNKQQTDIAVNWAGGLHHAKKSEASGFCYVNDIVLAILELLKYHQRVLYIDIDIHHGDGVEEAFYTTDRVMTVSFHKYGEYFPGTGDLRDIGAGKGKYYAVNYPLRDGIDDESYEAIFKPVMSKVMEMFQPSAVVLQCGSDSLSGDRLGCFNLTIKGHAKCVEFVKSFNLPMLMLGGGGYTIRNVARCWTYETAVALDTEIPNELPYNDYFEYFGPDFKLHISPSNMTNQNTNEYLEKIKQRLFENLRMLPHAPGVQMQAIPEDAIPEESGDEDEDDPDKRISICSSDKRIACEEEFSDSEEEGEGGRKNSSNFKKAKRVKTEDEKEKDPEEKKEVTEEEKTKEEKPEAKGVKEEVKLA

[5] = target: Sodium channel protein type 5 subunit alpha (Homo sapiens, UniProt Q14524); assay: Inhibition of Nav1.5 (unknown origin)
Chain of Sodium channel protein type 5 subunit alpha (Q14524 whole entry): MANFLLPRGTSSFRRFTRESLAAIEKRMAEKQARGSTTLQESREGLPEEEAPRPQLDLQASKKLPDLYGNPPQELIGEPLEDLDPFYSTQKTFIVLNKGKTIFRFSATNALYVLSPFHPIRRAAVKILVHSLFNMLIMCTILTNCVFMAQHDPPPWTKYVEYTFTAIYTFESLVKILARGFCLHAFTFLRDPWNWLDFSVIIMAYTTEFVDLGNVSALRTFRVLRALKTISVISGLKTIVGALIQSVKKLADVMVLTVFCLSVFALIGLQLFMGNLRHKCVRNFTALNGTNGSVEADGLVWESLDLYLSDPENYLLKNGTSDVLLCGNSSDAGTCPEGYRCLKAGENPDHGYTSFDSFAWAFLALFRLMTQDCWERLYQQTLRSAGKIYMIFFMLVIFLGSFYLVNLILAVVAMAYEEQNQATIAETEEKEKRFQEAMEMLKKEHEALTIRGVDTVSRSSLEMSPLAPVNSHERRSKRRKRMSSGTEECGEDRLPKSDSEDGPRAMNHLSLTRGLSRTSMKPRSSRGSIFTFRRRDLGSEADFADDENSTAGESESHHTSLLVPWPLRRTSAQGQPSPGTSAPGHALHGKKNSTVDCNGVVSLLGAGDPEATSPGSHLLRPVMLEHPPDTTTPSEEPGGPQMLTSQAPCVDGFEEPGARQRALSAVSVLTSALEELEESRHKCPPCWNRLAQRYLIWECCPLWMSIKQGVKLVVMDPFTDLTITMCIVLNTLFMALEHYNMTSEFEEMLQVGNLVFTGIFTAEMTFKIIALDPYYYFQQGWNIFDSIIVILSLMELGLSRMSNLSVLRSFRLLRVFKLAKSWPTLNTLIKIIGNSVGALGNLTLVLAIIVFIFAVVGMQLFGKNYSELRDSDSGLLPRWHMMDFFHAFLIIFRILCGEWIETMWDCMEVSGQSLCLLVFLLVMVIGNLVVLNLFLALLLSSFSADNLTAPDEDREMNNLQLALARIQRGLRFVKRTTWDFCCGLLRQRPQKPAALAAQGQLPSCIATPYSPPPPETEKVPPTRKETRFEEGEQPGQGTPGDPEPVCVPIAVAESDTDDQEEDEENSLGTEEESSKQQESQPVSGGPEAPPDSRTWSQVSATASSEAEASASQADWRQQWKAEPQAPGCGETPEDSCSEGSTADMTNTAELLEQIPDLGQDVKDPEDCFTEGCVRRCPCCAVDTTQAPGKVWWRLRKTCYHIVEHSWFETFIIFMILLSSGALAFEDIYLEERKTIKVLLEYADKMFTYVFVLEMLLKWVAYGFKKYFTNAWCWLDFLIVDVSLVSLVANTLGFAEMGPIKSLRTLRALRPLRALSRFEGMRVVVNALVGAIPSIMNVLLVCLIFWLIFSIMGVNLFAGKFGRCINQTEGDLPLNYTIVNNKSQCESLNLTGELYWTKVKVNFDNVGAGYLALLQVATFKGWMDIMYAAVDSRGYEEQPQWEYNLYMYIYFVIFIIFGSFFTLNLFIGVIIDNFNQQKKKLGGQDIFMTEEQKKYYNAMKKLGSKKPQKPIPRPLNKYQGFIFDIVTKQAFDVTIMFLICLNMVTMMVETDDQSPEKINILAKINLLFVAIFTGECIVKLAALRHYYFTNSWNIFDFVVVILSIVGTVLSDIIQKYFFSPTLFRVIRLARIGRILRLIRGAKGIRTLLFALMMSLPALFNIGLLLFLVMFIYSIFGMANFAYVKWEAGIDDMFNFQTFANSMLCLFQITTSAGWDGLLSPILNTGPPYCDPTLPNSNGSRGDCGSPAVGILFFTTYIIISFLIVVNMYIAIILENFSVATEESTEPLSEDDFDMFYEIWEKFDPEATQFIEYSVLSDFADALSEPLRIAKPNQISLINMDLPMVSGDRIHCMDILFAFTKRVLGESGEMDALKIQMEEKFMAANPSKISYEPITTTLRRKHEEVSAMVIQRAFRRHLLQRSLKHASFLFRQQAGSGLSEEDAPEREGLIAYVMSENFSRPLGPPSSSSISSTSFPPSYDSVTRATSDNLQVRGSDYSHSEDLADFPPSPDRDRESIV

[6] = Half life in Wistar rat plasma at 10 mg/kg, po or 2 mg/kg,iv by LC/MS/MS analysis; format: ADME, organism-based; in short: as §1
[7] = AUC in Wistar rat plasma at 5 to 20 mg/kg, po by LC/MS/MS analysis; format: ADME, organism-based; design: route po; details: dose 5-20 mg/kg; in short: as §2
[8] = Genotoxicity in Salmonella typhimurium by Ames test; format: toxicity; details: salmonella enterica subsp. enterica serovar typhimurium
In short: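 Bacterial reverse mutation assay in two strains, Salmonella typhimurium and Escherichia coli, scoring reverse mutations.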

[9] = target: Histone deacetylase 5 (Homo sapiens) (UniProt Q9UQL6); assay: Inhibition of human HDAC5 at 5 uM
[10] = target: T1, Voltage-gated inwardly rectifying potassium channel KCNH2; assay: Inhibition of hERG potassium channel incubated for 4 hrs by fluorescence polarization assay; format: toxicity
[11] = Oral bioavailability in NMRI mouse at 20 mg/kg by LC/MS/MS analysis; format: ADME, organism-based; details: in vivo; in short: as §1
Histone deacetylase = assay: Inhibition of HDAC in human HeLa cells using FLUOR DE LYS-SIRT1 as fluorogenic substrate incubated for 4 hrs by spectrophotometer based analysis; format: cell-based
[12] = Volume of distribution at steady state in Gottigen pig by LC/MS/MS analysis; format: ADME, Sus scrofa; details: in vivo, read-out: Vdss; in short: as §1
[13] = target: Histone deacetylase 4 (Homo sapiens) (UniProt P56524); assay: Inhibition of human HDAC4 at 5 uM
[14] = Oral bioavailability in Wistar rat at 10 mg/kg by LC/MS/MS analysis; format: ADME, organism-based; details: in vivo; in short: as §1
[15] = Permeability of the compound in porcine brain endothelial cells by BBB assay; format: ADME, cell-based, Sus scrofa, Endothelial cell; details: pig; read-out: permeability
[16] = Clearance in Gottigen pig plasma by LC/MS/MS analysis; format: ADME, Sus scrofa; in short: as §1
[17] = Oral bioavailability in Gottigen pig by LC/MS/MS analysis; format: ADME, organism-based, Sus scrofa; details: in vivo; in short: as §1
[18] = Half life in NMRI mouse plasma at 20 mg/kg, po or 2 mg/kg, iv by LC/MS/MS analysis; format: ADME, organism-based; in short: as §1
Cytochrome P450 2C9 = Cytochrome P450 2C9 (Homo sapiens, UniProt P11712); assay: Inhibition of CYP2C9 (unknown origin); format: ADME
Chain of Cytochrome P450 2C9 (P11712 whole entry): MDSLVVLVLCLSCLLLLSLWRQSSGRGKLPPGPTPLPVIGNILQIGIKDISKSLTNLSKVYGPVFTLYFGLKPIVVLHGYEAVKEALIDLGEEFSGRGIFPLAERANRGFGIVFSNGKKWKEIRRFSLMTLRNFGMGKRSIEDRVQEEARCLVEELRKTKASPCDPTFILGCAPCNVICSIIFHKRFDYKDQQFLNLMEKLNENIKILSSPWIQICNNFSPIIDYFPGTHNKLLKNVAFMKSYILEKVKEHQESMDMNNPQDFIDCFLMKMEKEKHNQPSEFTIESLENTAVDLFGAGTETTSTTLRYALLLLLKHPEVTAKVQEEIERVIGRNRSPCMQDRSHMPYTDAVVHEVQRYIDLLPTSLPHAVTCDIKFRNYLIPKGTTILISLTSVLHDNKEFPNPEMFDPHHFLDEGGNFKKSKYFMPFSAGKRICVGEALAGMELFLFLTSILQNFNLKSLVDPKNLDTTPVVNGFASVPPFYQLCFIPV

T1 sequence (Q12809 whole entry): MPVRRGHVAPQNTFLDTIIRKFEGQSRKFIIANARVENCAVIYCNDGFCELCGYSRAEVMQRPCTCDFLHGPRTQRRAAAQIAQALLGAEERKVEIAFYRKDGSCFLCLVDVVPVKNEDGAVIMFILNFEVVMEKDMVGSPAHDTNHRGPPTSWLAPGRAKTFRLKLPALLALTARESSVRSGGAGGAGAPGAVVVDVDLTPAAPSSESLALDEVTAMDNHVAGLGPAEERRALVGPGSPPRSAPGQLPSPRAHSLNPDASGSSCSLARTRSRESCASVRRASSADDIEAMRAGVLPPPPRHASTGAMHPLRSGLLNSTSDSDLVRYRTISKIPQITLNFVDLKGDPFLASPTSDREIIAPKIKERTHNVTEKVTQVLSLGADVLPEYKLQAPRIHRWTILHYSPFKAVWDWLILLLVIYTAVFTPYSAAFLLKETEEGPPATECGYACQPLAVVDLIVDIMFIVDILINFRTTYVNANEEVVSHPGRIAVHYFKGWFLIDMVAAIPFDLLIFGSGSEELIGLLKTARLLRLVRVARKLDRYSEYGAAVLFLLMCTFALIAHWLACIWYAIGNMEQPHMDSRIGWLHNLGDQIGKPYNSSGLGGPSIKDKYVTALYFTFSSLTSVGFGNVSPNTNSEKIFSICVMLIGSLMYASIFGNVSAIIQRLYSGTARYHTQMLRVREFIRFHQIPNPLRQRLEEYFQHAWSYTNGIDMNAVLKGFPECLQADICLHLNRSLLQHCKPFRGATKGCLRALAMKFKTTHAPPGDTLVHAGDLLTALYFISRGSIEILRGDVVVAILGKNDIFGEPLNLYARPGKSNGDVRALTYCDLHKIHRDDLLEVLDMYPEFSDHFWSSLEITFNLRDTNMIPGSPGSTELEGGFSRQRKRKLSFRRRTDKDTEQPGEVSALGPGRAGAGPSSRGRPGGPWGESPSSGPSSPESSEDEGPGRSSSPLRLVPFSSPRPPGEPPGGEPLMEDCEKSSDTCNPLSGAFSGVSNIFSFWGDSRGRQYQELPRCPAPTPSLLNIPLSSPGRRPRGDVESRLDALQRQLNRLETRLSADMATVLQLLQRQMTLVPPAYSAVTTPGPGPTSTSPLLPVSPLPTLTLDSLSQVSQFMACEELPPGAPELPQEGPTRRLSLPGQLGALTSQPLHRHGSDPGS

- half-life [2]: 3.7 h
- IC50 (Histone deacetylase 2): 0.0028 µM
- AUC [3]: 9.3 µM·h
- Vdss [4]: 3.2 L/kg
- IC50 (Cytochrome P450 1A2): > 20 µM
- IC50 (Histone deacetylase 1): 0.0017 µM
- half-life [6]: 3.3 h
- AUC [7]: 21.5 µM·h
- inhibition [9]: inactive
- F [11]: 62%
- EC50 (Histone deacetylase): 0.05 µM
- Vd [12]: 0.64 L/kg
- inhibition [13]: inactive
- bioavailability [14]: 100%
- Papp [15]: 10.5 ×10⁻⁶ cm/s
- clearance [16]: 20 mL/min/kg
- bioavailability [17]: 30%
- half-life [18]: 3.3 h
- IC50 (Cytochrome P450 2C9): > 20 µM
SMILES: CCC(=O)CCCCC[C@H](NC(=O)C1CN(C)C1)c1ncc(-c2cc3ccccc3nc2OC)o1
- IC50 [1]: 10 µM
- IC50 [5]: > 16 µM
- Activity [8]: Non-Toxic
- IC50 [10]: 3.6 µM
